Assay results published in paper PMC8035306 (Journal of medicinal chemistry, 2021).

Assays:
[1] = molecular target: T1, PRMT6 (Homo sapiens, UniProt Q96LA8); assay: PRMT6 radiometric biochemical assay, 2 h preincubation
[2] = molecular target: T1, PRMT6; assay: Methyltransferase selectivity panel: PRMT6; type: biochemical; settings: at 1 and 10 μM
Outline: (§1)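 Panel of 33 methyltransferases (8 PRMTs, 21 PKMTs, 3 DNMTs, 1 RNA methyltransferase) run by an earlier published protocol. Test compound at 1 μM and 10 μM; n = 3.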

[3] = test system: other 32 methyltransferases (PRMTs, PKMTs, DNMTs, RNA methyltransferase); assay: Methyltransferase selectivity panel: other 32 methyltransferases; type: biochemical; settings: at 1 and 10 μM
Outline: as §1

[4] = molecular target: T1, PRMT6; assay: Mass spectrometry analysis for assessing covalent binding; settings: PRMT6 incubated with compound for 2 h
Outline: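 Purified PRMT6 incubated with a 20-fold molar excess of test compound at room temperature, then acidified with 0.1% trifluoroacetic acid (aq.). Sample separated by HPLC on a 5–95% acetonitrile/water gradient and analysed by electrospray-ionisation time-of-flight mass spectrometry for mass shifts indicating covalent adducts.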

[5] = test system: HEK293T cells; assay: Toxicity to HEK293T cells seen in the cellular PRMT6 assay; type: cell-based; settings: 20 h
[6] = test system: HEK293T; assay: Cell viability assay; type: cell-based; settings: up to 10 μM, 3 days treatment
Outline: (§2)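 Cells seeded at 1 × 10^4 per well and left 24 h, then exposed for 3 days to serially diluted test compound starting at 10 μM. CCK-8 (WST-8) reagent added, followed by 4 h at 37 °C; absorbance read at 450 nm. Results given as average ± SD of three replicate experiments.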

[7] = test system: PNT2; assay: Cell viability assay; type: cell-based; settings: PNT2, up to 10 μM, 3 days treatment
Outline: as §2

[8] = test system: MCF-7; assay: Cell viability assay; type: cell-based; settings: MCF-7, up to 10 μM, 3 days treatment
Outline: as §2

[9] = molecular target: Flag-tagged PRMT6 in HEK293T cells (Homo sapiens, UniProt Q96LA8); assay: Cellular PRMT6 assay; type: cell-based; settings: 20 h, up to 10 μM
Flag-tagged PRMT6 in HEK293T cells, sequence (Q96LA8 whole entry): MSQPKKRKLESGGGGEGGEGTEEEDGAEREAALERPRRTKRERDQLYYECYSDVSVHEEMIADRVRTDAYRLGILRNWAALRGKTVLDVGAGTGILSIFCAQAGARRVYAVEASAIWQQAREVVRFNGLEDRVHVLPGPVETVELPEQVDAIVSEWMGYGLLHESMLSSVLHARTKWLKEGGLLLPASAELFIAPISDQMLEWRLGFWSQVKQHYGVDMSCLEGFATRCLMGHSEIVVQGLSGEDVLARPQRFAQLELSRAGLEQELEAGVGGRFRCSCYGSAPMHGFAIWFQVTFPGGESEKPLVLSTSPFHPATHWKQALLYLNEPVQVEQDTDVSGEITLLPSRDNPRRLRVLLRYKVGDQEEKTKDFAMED

T1 sequence (Q96LA8 whole entry): as above

decrease in the IC50 value after compound preincubation with PRMT6 ([1]; 2 h preincubation versus no incubation)	pattern of inhibition with respect to SAM cofactor and peptide substrate ([1]; 2 h preincubation, IC50 at various SAM or peptide concentrations)	inhibition of PRMT6 in methyltransferase panel [2]	inhibition of other 32 methyltransferases [3]	covalent modification of PRMT6 [4]	activity against PRMT6 (in words) [1]	reduction of cellular levels of H3R2me2a [9]	reduction of cellular levels of H4R3me2a [9]	SMILES	toxicity to HEK293T cells ([5]; up to 10 μM)	toxicity (cell viability) [6]	toxicity (cell viability) [7]	toxicity (cell viability) [8]	toxicity to HEK293T cells ([5]; at 30 μM)
more than 100 fold	noncompetitive	potently inhibited	did not significantly inhibit	No covalent modification				Cc1cc(C)cc([C@@H]2c3cc(C)ccc3NC(=O)CN2C(=O)c2ccc(Br)s2)c1 [(R)-2, 4-(5-bromothiophene-2-carbonyl)-5-(3,5-dimethylphenyl)-7-methyl-1,3,4,5-tetrahydro-2H-benzo[e][1,4]diazepin-2-one]	did not show significant toxicity	Neither (R)-2 nor (S)-2 showed any significant toxicity	Neither (R)-2 nor (S)-2 showed any significant toxicity	Neither (R)-2 nor (S)-2 showed any significant toxicity	
		did not significantly inhibit	did not significantly inhibit		inactive	did not significantly reduce	did not significantly reduce	Cc1cc(C)cc([C@H]2c3cc(C)ccc3NC(=O)CN2C(=O)c2ccc(Br)s2)c1 [(S)-2, 4-(5-bromothiophene-2-carbonyl)-5-(3,5-dimethylphenyl)-7-methyl-1,3,4,5-tetrahydro-2H-benzo[e][1,4]diazepin-2-one]		Neither (R)-2 nor (S)-2 showed any significant toxicity	Neither (R)-2 nor (S)-2 showed any significant toxicity	Neither (R)-2 nor (S)-2 showed any significant toxicity	significant toxicity
